The nature of data set [1]: Antiproliferative activity against HREC assessed as reduction in cell number incubated for 44 hrs by alamar blue based fluorescence assay. Type of data set: functional. To be noted: Homo sapiens.
Data set [2] is described as follows: Cytotoxicity against human 92-1 cells assessed as reduction in cell number incubated for 44 hrs by alamar blue based fluorescence assay. (In general: Resazurin is reduced to fluorescent resorufin, in cell work by metabolically active cells.)
The species named for data set [3] is Homo sapiens. Kind of data set: Antiangiogenic activity against HREC assessed as reduction in tube formation at 0.05 to 0.5 uM incubated for 8 hrs by matrigel based tube formation assay. Type of data set: functional. In outline:
(§1)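 HRECs (passage 5–8), 15,000 cells in EGM-2 medium, plated on Matrigel basement membrane coat with DMSO vehicle or graded compound concentrations; SH-11037 as positive control. Images taken after 8 h; tubule length quantified by Angiogenesis Analyzer macros and expressed relative to DMSO control. Mean ± SEM, n=3–6 wells, duplicate experiments; one-way ANOVA with Dunnett's test.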

Data set [4] in a line: Antiproliferative activity against human ARPE19 assessed as reduction in cell number incubated for 44 hrs by alamar blue based fluorescence assay. To be noted: ARPE-19 cells.
Data set [5] is described as follows: Cytotoxicity against human Y79 cells assessed as reduction in cell number incubated for 44 hrs by alamar blue based fluorescence assay.
Data set [6] in a line: Antiproliferative activity against HUVEC assessed as reduction in cell number incubated for 44 hrs by alamar blue based fluorescence assay. The note with it: human, HUVEC cells. In outline:
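Primary endothelial cells (HRECs, HUVECs; passage 5–8) in EGM-2; 2,500 cells seeded, 24 h at 37°C, 5% CO2, then compounds 0.5 nM–500 μM for 44 h. alamarBlue added 4 h, fluorescence ex 560/em 590 nm.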

The species entered for data set [7] is Homo sapiens. In words: Antiangiogenic activity against HREC assessed as reduction in tube formation incubated for 8 hrs by matrigel based tube formation assay. Type of data set: functional. In outline: as §1
Data set [8] is filed under the species Homo sapiens. In words: Antiangiogenic activity against HREC assessed as reduction in tube formation at 0.01 to 0.1 uM incubated for 8 hrs by matrigel based tube formation assay. Type of data set: functional. In outline: as §1
Data set [9] is filed under the species Homo sapiens. In words: Antiangiogenic activity against HREC assessed as reduction in tube formation at 0.01 to 0.1 nM incubated for 8 hrs by matrigel based tube formation assay. Type of data set: functional. In outline: as §1

SMILES strings stand for the structures. The source made the active and inactive calls. The rule behind the calls is not given here.

In ChEMBL document CHEMBL4316633, “The Antiangiogenic Activity of Naturally Occurring and Synthetic Homoisoflavonoids from the Hyacinthaceae ( sensu APGII)” (J Nat Prod, 2019) one finds GI50 and inhibition data, which are given here for five compounds.

Regarding `CCOc1ccc(C(=O)/C=C/c2ccc(OC)c(OC)c2)c(O)c1C`, the GI50 (in general, the concentration at which growth is held to half of that of the control) in data set [1] is 3900 nM. Moreover, the concentration for 50% growth inhibition (GI50) at 44 h in data set [2], in [4] and in data set [5] was more than 100 µM in each case. Besides, the inhibition result in the data set listed under Homo sapiens [3] is “Active”.
Turning to `COc1ccc(/C=C2\COc3cc(OC(C)=O)cc(O)c3C2=O)cc1O`, the values for the GI50 at 44 h in [6], in data set [2] and in [5] were 26 µM, 67 µM and 58 µM, respectively. Moreover, the inhibition entry in the data set filed under Homo sapiens [7] is “Dose-dependent effect”. For the same compound, the GI50 in data set [1] amounted to 18000 nM.
Regarding `COc1ccc(C[C@@H]2COc3cc(OC)c(OC)c(OC)c3C2=O)cc1O`, the GI50 in data set [1] was 35 nM. In addition, the 50% growth inhibitory concentration (GI50) at 44 h in data set [2] is more than 100 µM; in [4] it was more than 100 µM; in data set [5] it was 85 µM. For the same compound, in the data set filed under Homo sapiens [8], the inhibition result was “Active”.
On to `COc1ccc(CC2COc3cc(OC)c(OC)c(OC)c3C2)cc1O` (racemic), for which the 50% growth inhibitory concentration (GI50) in [1] is 0.23 nM. The GI50 at 44 h in data set [2] came to 52 µM; in data set [4] it was 0.00034 µM; in data set [5], 18 µM. The inhibition entry in the data set filed under Homo sapiens [9] was “Active”.
As to `COc1ccc(/C=C2\COc3cc(OC)c(OC)c(O)c3C2=O)cc1O`, in [1], the concentration for 50% growth inhibition (GI50) amounted to 260 nM. Besides, the 50% growth inhibitory concentration (GI50) at 44 h in data set [2] is more than 100 µM; in data set [4], 4.8 µM; in [5], 2.4 µM. Also, in the data set listed under Homo sapiens [3], the inhibition result is “Active”.
